Measured values reported in ChEMBL document CHEMBL1649137, “Genetic analysis of factors affecting susceptibility of Bacillus subtilis to daptomycin” (2009).
≈ marks a conversion by molar mass, not a printed value.

Assays:
Bacillus subtilis [1] = assay: Antibacterial activity against psd gene-deficient Bacillus subtilis CU1065 mutant by liquid growth inhibition assay; assay type: functional
Summary of the method: (§1)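 Daptomycin MIC by liquid growth inhibition. Overnight cultures diluted 1:100, grown to mid-log, rediluted to 5 × 10^5 CFU/ml in Mueller-Hinton broth with 50 mg/liter Ca2+. At least 10 concentrations near the predicted MIC, plus a no-drug control, added at start; 200 μl. OD600 read every 20 min for 24 h at 37°C with shaking. Inhibition: 24 h OD600 <0.05. MIC is the mode of at least triplicates.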

Bacillus subtilis [2] = assay: Induction of yuaF gene expression in Bacillus subtilis W168 by microarray analysis; assay type: functional
Summary of the method: (§2)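 W168 grown in Ca2+-supplemented Mueller-Hinton broth at 37°C to OD600 0.4, split, and one half exposed to 1 μg/ml daptomycin for 20 min. Total RNA from three biological replicates; cDNA labeled with Alexa Fluor 555/647 and co-hybridized at 42°C for 16–18 h. Genes with summed intensity <20 or SD > mean were dropped. Fold change is treated/untreated signal, from ≥6 spot measurements.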

Bacillus subtilis [3] = assay: Induction of sdpI gene expression in Bacillus subtilis W168 by microarray analysis; assay type: functional; summary of the method: as §2
Bacillus subtilis [4] = assay: Antibacterial activity against Bacillus subtilis CU1066 with depletion in pgsA gene by liquid growth inhibition assay; assay type: functional; details: CU1065, in the assay text read “CU1065” for “CU1066”
Summary of the method: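 Liquid growth inhibition in Mueller-Hinton broth with 50 mg/liter Ca2+. Overnight cultures diluted 1:100, grown to mid-log, rediluted to 5 × 10^5 CFU/ml, then given at least 10 daptomycin concentrations near the predicted MIC plus a drug-free control. OD600 read every 20 min for 24 h at 37°C with shaking. MIC is the mode of at least triplicates of the lowest concentration giving final OD600 <0.05.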

Bacillus subtilis [5] = assay: Antibacterial activity against liaGFSR gene-deficient Bacillus subtilis W168 mutant by liquid growth inhibition assay; assay type: functional; summary of the method: as §1
Bacillus subtilis [6] = assay: Antibacterial activity against liaIH and mprF gene-deficient Bacillus subtilis W168 mutant by liquid growth inhibition assay; assay type: functional; summary of the method: as §1
Bacillus subtilis [7] = assay: Antibacterial activity against mprF and pspA gene-deficient Bacillus subtilis CU1065 mutant by liquid growth inhibition assay; assay type: functional; summary of the method: as §1
Bacillus subtilis [8] = assay: Induction of bcrC gene expression in Bacillus subtilis W168 by microarray analysis; assay type: functional; summary of the method: as §2
Bacillus subtilis [9] = assay: Decrease in rpmB gene expression in Bacillus subtilis W168 by microarray analysis; assay type: functional; summary of the method: as §2
Bacillus subtilis [10] = assay: Antibacterial activity against sigXM and liaIH gene-deficient Bacillus subtilis CU1065 mutant by liquid growth inhibition assay; assay type: functional; summary of the method: as §1
Bacillus subtilis [11] = assay: Antibacterial activity against pssA gene-deficient Bacillus subtilis CU1065 mutant by liquid growth inhibition assay; assay type: functional; summary of the method: as §1
Bacillus subtilis [12] = assay: Antibacterial activity against liaH, pspA and sigW gene-deficient Bacillus subtilis CU1065 mutant by liquid growth inhibition assay; assay type: functional; summary of the method: as §1
Bacillus subtilis [13] = assay: Antibacterial activity against sigW gene-deficient Bacillus subtilis CU1065 mutant by liquid growth inhibition assay; assay type: functional; summary of the method: as §1
Bacillus subtilis [14] = assay: Antibacterial activity against liaIH gene-deficient Bacillus subtilis W168 mutant by liquid growth inhibition assay; assay type: functional; summary of the method: as §1
Bacillus subtilis [15] = assay: Antibacterial activity against des gene-deficient Bacillus subtilis W168 mutant with alteration in membrane composition at 25 degC by liquid growth inhibition assay; assay type: functional
Summary of the method: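 Mid-log cells diluted to 5 × 10^5 CFU/ml in Mueller-Hinton broth with 50 mg/liter Ca2+. At least 10 concentrations near the predicted MIC, plus an untreated control, present from the start. Growth followed by OD600. Inhibition: final 24 h OD600 <0.05. MIC is the mode of at least triplicates.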

Bacillus subtilis [16] = assay: Induction of yhcZ gene expression in Bacillus subtilis W168 by microarray analysis; assay type: functional; summary of the method: as §2
Bacillus subtilis [17] = assay: Induction of murB gene expression in Bacillus subtilis W168 by microarray analysis; assay type: functional; summary of the method: as §2
Bacillus subtilis [18] = assay: Antibacterial activity against sigXW gene-deficient Bacillus subtilis CU1065 double mutant by liquid growth inhibition assay; assay type: functional; summary of the method: as §1
Bacillus subtilis [19] = assay: Decrease in yxeM gene expression in Bacillus subtilis W168 by microarray analysis; assay type: functional; summary of the method: as §2
Bacillus subtilis [20] = assay: Antibacterial activity against yhcYZ gene-deficient Bacillus subtilis CU1065 mutant by liquid growth inhibition assay; assay type: functional; summary of the method: as §1
Bacillus subtilis [21] = assay: Decrease in yisY gene expression in Bacillus subtilis W168 by microarray analysis; assay type: functional; summary of the method: as §2
Bacillus subtilis [22] = assay: Antibacterial activity against mprF and pssA gene-deficient Bacillus subtilis CU1065 mutant by liquid growth inhibition assay; assay type: functional; summary of the method: as §1
Bacillus subtilis [23] = assay: Induction of murG gene expression in Bacillus subtilis W168 by microarray analysis; assay type: functional; summary of the method: as §2
Bacillus subtilis [24] = assay: Increase in yfiC gene expression in Bacillus subtilis W168 by microarray analysis
Bacillus subtilis [25] = assay: Decrease in ywdE gene expression in Bacillus subtilis W168 by microarray analysis; assay type: functional; summary of the method: as §2
Bacillus subtilis [26] = assay: Induction of yvrL gene expression in Bacillus subtilis W168 by microarray analysis; assay type: functional
Summary of the method: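 W168 cultures in Mueller-Hinton broth with 50 mg/liter Ca2+, 37°C with shaking, grown to mid-log phase (OD600 0.4) from a 1:1,000 overnight dilution. Split: one half given 1 μg/ml daptomycin for 20 min, the other left untreated. Total RNA from three biological replicates; cDNA labeled with Alexa Fluor 555 or 647 and hybridized 16 to 18 h at 42°C. Induction = treated/untreated signal intensity, duplicate spots on three arrays.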

Bacillus subtilis [27] = assay: Decrease in ywhE gene expression in Bacillus subtilis W168 by microarray analysis; assay type: functional; summary of the method: as §2
Bacillus subtilis [28] = assay: Antibacterial activity against sigXM gene-deficient Bacillus subtilis CU1065 double mutant by liquid growth inhibition assay; assay type: functional; summary of the method: as §1
Bacillus subtilis [29] = assay: Decrease in yxeQ gene expression in Bacillus subtilis W168 by microarray analysis; assay type: functional; summary of the method: as §2
Bacillus subtilis [30] = assay: Antibacterial activity against sigM gene-deficient Bacillus subtilis CU1065 mutant by liquid growth inhibition assay; assay type: functional; summary of the method: as §1
Bacillus subtilis [31] = assay: Antibacterial activity against mprF and ugtP gene-deficient Bacillus subtilis CU1065 mutant by liquid growth inhibition assay; assay type: functional; summary of the method: as §1
Bacillus subtilis [32] = assay: Decrease in fabHB gene expression in Bacillus subtilis W168 by microarray analysis; assay type: functional; summary of the method: as §2
Bacillus subtilis [33] = assay: Antibacterial activity against liaIH, mprF and pspA gene-deficient Bacillus subtilis CU1065 mutant by liquid growth inhibition assay; assay type: functional; summary of the method: as §1
Bacillus subtilis [34] = assay: Antibacterial activity against Bacillus subtilis CU1065 mutant with mprF gene overexpression by liquid growth inhibition assay; assay type: functional; summary of the method: as §1
Bacillus subtilis [35] = assay: Antibacterial activity against sigMWX and pspA gene-deficient Bacillus subtilis CU1065 mutant by liquid growth inhibition assay; assay type: functional; summary of the method: as §1
Bacillus subtilis [36] = assay: Decrease in ypeB gene expression in Bacillus subtilis W168 by microarray analysis; assay type: functional; summary of the method: as §2
Bacillus subtilis [37] = assay: Antibacterial activity against sigW and pspA gene-deficient Bacillus subtilis CU1065 mutant by liquid growth inhibition assay; assay type: functional; summary of the method: as §1
Bacillus subtilis [38] = assay: Decrease in hutM gene expression in Bacillus subtilis W168 by microarray analysis; assay type: functional; summary of the method: as §2
Bacillus subtilis [39] = assay: Induction of ydaH gene expression in Bacillus subtilis W168 by microarray analysis; assay type: functional; summary of the method: as §2
Bacillus subtilis [40] = assay: Induction of yocH gene expression in Bacillus subtilis W168 by microarray analysis; assay type: functional; summary of the method: as §2
Bacillus subtilis [41] = assay: Decrease in yknU gene expression in Bacillus subtilis W168 by microarray analysis; assay type: functional; summary of the method: as §2
Bacillus subtilis [42] = assay: Antibacterial activity against ywnE gene-deficient Bacillus subtilis CU1065 mutant by liquid growth inhibition assay; assay type: functional; summary of the method: as §1
Bacillus subtilis [43] = assay: Antibacterial activity against Bacillus subtilis CU1065 mutant by liquid growth inhibition assay; assay type: functional; summary of the method: as §1
Bacillus subtilis [44] = assay: Antibacterial activity against mprF gene-deficient Bacillus subtilis CU1065 mutant by liquid growth inhibition assay; assay type: functional; summary of the method: as §1
Bacillus subtilis [45] = assay: Decrease in ywfB gene expression in Bacillus subtilis W168 by microarray analysis; assay type: functional; summary of the method: as §2
Bacillus subtilis [46] = assay: Induction of yoeB gene expression in Bacillus subtilis W168 by microarray analysis; assay type: functional; summary of the method: as §2
Bacillus subtilis [47] = assay: Decrease in lmrB gene expression in Bacillus subtilis W168 by microarray analysis; assay type: functional; summary of the method: as §2
Bacillus subtilis [48] = assay: Antibacterial activity against liaH and yhcYZ gene-deficient Bacillus subtilis W168 mutant by liquid growth inhibition assay; assay type: functional; summary of the method: as §1
Bacillus subtilis [49] = assay: Induction of rodA gene expression in Bacillus subtilis W168 by microarray analysis; assay type: functional; summary of the method: as §2

Structure (SMILES): CCCCCCCCCC(=O)N[C@@H](Cc1c[nH]c2ccccc12)C(=O)N[C@H](CC(N)=O)C(=O)N[C@@H](CC(=O)O)C(=O)N[C@@H]1C(=O)NCC(=O)N[C@@H](CCCN)C(=O)N[C@@H](CC(=O)O)C(=O)N[C@H](C)C(=O)N[C@@H](CC(=O)O)C(=O)NCC(=O)N[C@H](CO)C(=O)N[C@@H]([C@H](C)CC(=O)O)C(=O)N[C@@H](CC(=O)c2ccccc2N)C(=O)O[C@@H]1C
- MIC (Bacillus subtilis [1]): 1 µg/mL (≈ 0.617 µM)
- fold change (FC) (Bacillus subtilis [2]): 4.8
- fold change (FC) (Bacillus subtilis [3]): 8.9
- MIC (Bacillus subtilis [4]): 8 µg/mL (≈ 4.94 µM)
- MIC (Bacillus subtilis [5]): 0.5 µg/mL (≈ 0.309 µM)
- MIC (Bacillus subtilis [6]): 0.2 µg/mL (≈ 0.123 µM)
- MIC (Bacillus subtilis [7]): 0.5 µg/mL (≈ 0.309 µM)
- fold change (FC) (Bacillus subtilis [8]): 3.1
- fold change (FC) (Bacillus subtilis [9]): 0.5
- MIC (Bacillus subtilis [10]): 0.2 µg/mL (≈ 0.123 µM)
- MIC (Bacillus subtilis [11]): 1 µg/mL (≈ 0.617 µM)
- MIC (Bacillus subtilis [12]): 0.2 µg/mL (≈ 0.123 µM)
- MIC (Bacillus subtilis [13]): 0.8 µg/mL (≈ 0.494 µM)
- MIC (Bacillus subtilis [14]): 0.4 µg/mL (≈ 0.247 µM)
- MIC (Bacillus subtilis [15]): 0.4 µg/mL (≈ 0.247 µM)
- fold change (FC) (Bacillus subtilis [16]): 2.2
- fold change (FC) (Bacillus subtilis [17]): 2
- MIC (Bacillus subtilis [18]): 0.9 µg/mL (≈ 0.555 µM)
- fold change (FC) (Bacillus subtilis [19]): 0.4
- MIC (Bacillus subtilis [20]): 0.8 µg/mL (≈ 0.494 µM)
- fold change (FC) (Bacillus subtilis [21]): 0.5
- MIC (Bacillus subtilis [22]): 0.9 µg/mL (≈ 0.555 µM)
- fold change (FC) (Bacillus subtilis [23]): 2.4
- fold change (FC) (Bacillus subtilis [24]): 3.5
- fold change (FC) (Bacillus subtilis [25]): 9.9
- fold change (FC) (Bacillus subtilis [26]): 535
- fold change (FC) (Bacillus subtilis [27]): 0.4
- MIC (Bacillus subtilis [28]): 0.6 µg/mL (≈ 0.37 µM)
- fold change (FC) (Bacillus subtilis [29]): 0.5
- MIC (Bacillus subtilis [30]): 0.8 µg/mL (≈ 0.494 µM)
- MIC (Bacillus subtilis [31]): 0.6 µg/mL (≈ 0.37 µM)
- fold change (FC) (Bacillus subtilis [32]): 2.8
- MIC (Bacillus subtilis [33]): 0.2 µg/mL (≈ 0.123 µM)
- MIC (Bacillus subtilis [34]): 1.3 µg/mL (≈ 0.802 µM)
- MIC (Bacillus subtilis [35]): 0.5 µg/mL (≈ 0.309 µM)
- fold change (FC) (Bacillus subtilis [36]): 3.1
- MIC (Bacillus subtilis [37]): 0.8 µg/mL (≈ 0.494 µM)
- fold change (FC) (Bacillus subtilis [38]): 3.2
- fold change (FC) (Bacillus subtilis [39]): 6.2
- fold change (FC) (Bacillus subtilis [40]): 0.5
- fold change (FC) (Bacillus subtilis [41]): 7.8
- MIC (Bacillus subtilis [42]): 1 µg/mL (≈ 0.617 µM)
- MIC (Bacillus subtilis [43]): 1 µg/mL (≈ 0.617 µM)
- MIC (Bacillus subtilis [44]): 0.5 µg/mL (≈ 0.309 µM)
- fold change (FC) (Bacillus subtilis [45]): 7.9
- fold change (FC) (Bacillus subtilis [46]): 2.1
- fold change (FC) (Bacillus subtilis [47]): 0.5
- MIC (Bacillus subtilis [48]): 0.2 µg/mL (≈ 0.123 µM)
- fold change (FC) (Bacillus subtilis [49]): 2.7
